Measured values as given in ChEMBL document CHEMBL3352049, “Taxanes with high potency inducing tubulin assembly overcome tumoural cell resistances” (Bioorg Med Chem, 2014).
The source made the active and inactive calls. The calls are words filed in the database; no cut-off is given here.

Key:
A2780 [1] = test: Cytotoxicity against human A2780 cells by MTT assay; format: functional, cell-based
HeLa [2] = test: Cytotoxicity against human HeLa cells by MTT assay; format: functional, cell-based
Summary of the method: (§1)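 MTT assay run as a modified version of an earlier method. IC50 in nM is the mean ± SEM of three independent assays. Relative resistance is the IC50 in the resistant line (1A9 tubulin mutants, or βIII-transfected HeLa) divided by the IC50 in the parental line (1A9 or HeLa).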

A549 [3] = test: Cell cycle arrest at G2/M phase in human A549 cells at 60 nM after 20 hrs by flow cytometry; format: functional, cell-based
[4] = Cytotoxicity against human 1A9/A8 cells by MTT assay; format: functional, cell-based; summary of the method: as §1
microtubule (Bos taurus) [5] = test: Binding affinity to paclitaxel site of microtubule (Bos taurus) after 30 mins at 26 degC by epothilone B displacement method
A2780 [6] = test: Cell cycle arrest at G2/M phase in human A2780 cells at 30 nM after 20 hrs by flow cytometry; format: functional, cell-based
[7] = Cytotoxicity against human 1A9PTX10 cells by MTT assay; format: functional, cell-based; conditions: 1A9/ptx-10; summary of the method: as §1
1A9 [8] = test: Cytotoxicity against human 1A9 cells by MTT assay; format: functional, cell-based; summary of the method: as §1
Tubulin (Bos taurus) = Tubulin (Bos taurus) (UniProt Q6B856+Q862L2+Q862F3); test: Induction of calf brain tubulin polymerization assessed as tubulin concentration required to form microtubules by electron microscopy
Summary of the method: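 Critical tubulin concentration found by centrifugation and quantification of the polymer formed. Polymers adsorbed onto formvar/carbon-coated copper grids, stained with 1% uranyl acetate, and viewed by electron microscopy at 100 kV.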

A549 [9] = test: Effect on microtubule cytoskeleton in human A549 cells assessed as induction of micronuleated cells with short microtubules in cytoplasm at 60 to 120 nM after 24 hrs by immunofluorescence assay; format: cell-based
Summary of the method: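 A549 cells were grown overnight on coverslips, then given DMSO vehicle or ligand (60 or 120 nM) for 24 h. Cells were permeabilized with Triton X-100 and fixed in 3.7% formaldehyde. Microtubules were stained with DM1A α-tubulin antibody and DNA with Hoechst 33342. Preparations were viewed by epifluorescence microscopy.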

A549 [10] = test: Cell cycle arrest at G2/M phase in human A549 cells at 30 nM after 20 hrs by flow cytometry; format: functional, cell-based
A2780 [11] = test: Cell cycle arrest at G2/M phase in human A2780 cells at 60 nM after 20 hrs by flow cytometry; format: functional, cell-based
[12] = Cell cycle arrest at G2/M phase in human A2780AD cells at 60 nM after 20 hrs by flow cytometry; format: functional, cell-based; conditions: A2780 ADR
[13] = Cell cycle arrest at G2/M phase in human A2780AD cells at 30 nM after 20 hrs by flow cytometry; format: functional, cell-based; conditions: A2780 ADR
[14] = Cytotoxicity against human A2780AD cells by MTT assay; format: functional, cell-based; conditions: A2780 ADR
[15] = Cytotoxicity against human MCF7/R cells by MTT assay; format: functional, cell-based; conditions: MCF7R
microtubule (Bos taurus) [16] = test: Binding affinity to paclitaxel site of microtubule (Bos taurus) after 30 mins at 30 degC by epothilone B displacement method
microtubule (Bos taurus) [17] = test: Binding affinity to paclitaxel site of microtubule (Bos taurus) after 30 mins at 35 degC by epothilone B displacement method
[18] = Cytotoxicity against human 1A9PTX22 cells by MTT assay; format: functional, cell-based; conditions: 1A9/ptx-22; summary of the method: as §1
HeLa [19] = test: Cytotoxicity against human HeLa cells transfected with wild-type tubulin beta3 by MTT assay; format: functional, cell-based; summary of the method: as §1
microtubule (Bos taurus) [20] = test: Binding affinity to paclitaxel site of microtubule (Bos taurus) after 30 mins at 40 degC by epothilone B displacement method
microtubule (Bos taurus) [21] = test: Binding affinity to microtubule (Bos taurus) after 30 mins at 26 degC by flutax-2 displacement method
microtubule (Bos taurus) [22] = test: Binding affinity to microtubule (Bos taurus) after 30 mins at 40 degC by flutax-2 displacement method
microtubule (Bos taurus) [23] = test: Binding affinity to microtubule (Bos taurus) by TR-NOESY spectroscopy
1A9 [24] = test: Resistance ratio of IC50 for human 1A9PTX22 cells to IC50 for human 1A9 cells; format: functional
Summary of the method: (§2)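 Relative resistance is the IC50 in the 1A9 tubulin-mutant line divided by the IC50 in parental 1A9 ovarian carcinoma cells. Each IC50 (nM) is the mean ± SEM of three independent assays.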

microtubule (Bos taurus) [25] = test: Binding affinity to microtubule (Bos taurus) after 30 mins at 37 degC by flutax-2 displacement method
microtubule (Bos taurus) [26] = test: Binding affinity to microtubule (Bos taurus) after 30 mins at 32 degC by flutax-2 displacement method
microtubule (Bos taurus) [27] = test: Binding affinity to microtubule (Bos taurus) after 30 mins at 42 degC by flutax-2 displacement method
microtubule (Bos taurus) [28] = test: Binding affinity to microtubule (Bos taurus) by STD NMR spectroscopy
microtubule (Bos taurus) [29] = test: Binding affinity to microtubule (Bos taurus) after 30 mins at 27 degC by flutax-2 displacement method
microtubule (Bos taurus) [30] = test: Binding affinity to microtubule (Bos taurus) after 30 mins at 35 degC by flutax-2 displacement method
1A9 [31] = test: Resistance ratio of IC50 for human 1A9/A8 cells to IC50 for human 1A9 cells; format: functional
[32] = Resistance ratio of IC50 for human A2780AD cells to IC50 for human A2780 cells; format: functional, A2780 ADR
1A9 [33] = test: Resistance ratio of IC50 for human 1A9PTX10 cells to IC50 for human 1A9 cells; format: functional; summary of the method: as §2
HeLa [34] = test: Resistance ratio of IC50 for human HeLa cells transfected with wild-type tubulin beta3 to IC50 for human HeLa cells; format: functional
Summary of the method: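 Relative resistance is the IC50 in HeLa cells transfected with wild-type βIII-tubulin divided by the IC50 in parental HeLa cells. Each IC50 (nM) is the mean ± SEM of three independent assays.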

microtubule (Bos taurus) [35] = test: Binding affinity to microtubule (Bos taurus) after 30 mins at 30 degC by flutax-2 displacement method

Row | SMILES | IC50 (A2780 [1]) [nM] | IC50 (HeLa [2]) [nM] | Activity (A549 [3]) | IC50 [4] [nM] | Activity (A2780 [6]) | IC50 [7] [nM] | IC50 (1A9 [8]) [nM] | Activity (Tubulin (Bos taurus)) [µM] | Activity (A549 [9]) | Activity (A549 [10]) | Activity (A2780 [11]) | Activity [12] | Activity [13] | IC50 [14] [nM] | IC50 [15] [nM] | IC50 [18] [nM] | IC50 (HeLa [19]) [nM] | further results
1 | CCC(=O)O[C@H]1C(=O)[C@@]2(C)[C@H]([C@H](OC(=O)c3cccc(OC)c3)[C@]3(O)C[C@H](OC(=O)[C@H](O)[C@H](C=C(C)C)NC(=O)OC(C)(C)C)C(C)=C1C3(C)C)[C@]1(OC(C)=O)CO[C@@H]1C[C@@H]2O | 3.4 | 5.7 | Active | 4 | Active | 2.9 | 3.3 | 0.6 | Active | Active | Active | Active | Active | 10.5 | 0.33 | 4.9 | 4.8 | Kb (microtubule (Bos taurus) [5]): 731 ×10⁷ /M; Kb (microtubule (Bos taurus) [16]): 545 ×10⁷ /M; Kb (microtubule (Bos taurus) [17]): 478 ×10⁷ /M; Kb (microtubule (Bos taurus) [20]): 318 ×10⁷ /M
2 | CC(=O)O[C@@]12CO[C@@H]1C[C@H](O)[C@@]1(C)C(=O)[C@H](OC(=O)N(C)C)C3=C(C)[C@@H](OC(=O)[C@H](O)[C@H](C=C(F)F)NC(=O)OC(C)(C)C)C[C@@](O)([C@@H](OC(=O)c4ccccc4)[C@H]21)C3(C)C | 3.5 | 2.5 | Active | 4 | Active | 5.25 | 3.2 | 0.3 | Active | Active | Active | Active | Active | 15.1 | 4.3 | 7 | 3.5 | Kb (microtubule (Bos taurus) [21]): 15 ×10⁷ /M; Kb (microtubule (Bos taurus) [22]): 10 ×10⁷ /M; Activity (microtubule (Bos taurus) [23]): Active; Ratio IC50 (1A9 [24]): 2.2; Kb (microtubule (Bos taurus) [25]): 10 ×10⁷ /M; Kb (microtubule (Bos taurus) [26]): 13 ×10⁷ /M; Kb (microtubule (Bos taurus) [27]): 8 ×10⁷ /M; Activity (microtubule (Bos taurus) [28]): Active; Kb (microtubule (Bos taurus) [29]): 14 ×10⁷ /M; Kb (microtubule (Bos taurus) [30]): 10 ×10⁷ /M; Ratio IC50 (1A9 [31]): 1.2; Ratio IC50 [32]: 4.3; Ratio IC50 (1A9 [33]): 1.6; Ratio IC50 (HeLa [34]): 1.4; Kb (microtubule (Bos taurus) [35]): 13 ×10⁷ /M
